Data: ChEMBL document CHEMBL2396575, “Curcumin-I Knoevenagel's condensates and their Schiff's bases as anticancer agents: synthesis, pharmacological and simulation studies” (Bioorg Med Chem, 2013)

Assays:
[1] = Hemolytic activity in rabbit RBC at 100 ug/mL after 3 hrs by colorimetric assay relative to control; assay type: ADME, cell-based, Oryctolagus cuniculus, Erythrocyte; details: rabbit red blood cells (RBC), read-out: Activity
Summary of the method: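 Rabbit whole blood diluted 0.1 mL in 0.9 mL PBS, incubated with test compound at 37 °C for 3 h, then centrifuged at 3800 rpm for 15 min. Supernatant mixed with Drabkin's reagent for 15 min, cyanmethemoglobin read at 540 nm against a hemoglobin standard curve. Compound absorbance at 540 nm subtracted. Saline served as negative control, distilled water as positive.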

MCF7 [2] = experiment: Anticancer activity against wild-type human MCF7 cells assessed as cell viability at 1 ug/mL after 24 hrs by MTT assay relative to control; assay type: functional; details: MCF7, 24 h, read-out: Activity
Summary of the method: (§1)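 MCF-7 cells grown in low-glucose DMEM with 10% FBS plus antibiotic/antimycotic. Seeded at 2×10^3 cells/well, incubated 24 h at 37 °C in humidified 5% CO2, then exposed to test compounds for 24 h. Cells washed with PBS, given MTT for 4 h at 37 °C, formazan dissolved in DMSO, absorbance read at 570 nm. Viability taken as the ratio of treated to blank.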

MCF7 [3] = experiment: Anticancer activity against wild-type human MCF7 cells assessed as cell viability at 0.001 ug/mL after 24 hrs by MTT assay relative to control; assay type: functional; details: MCF7, 24 h, read-out: Activity; summary of the method: as §1
MCF7 [4] = experiment: Anticancer activity against wild-type human MCF7 cells assessed as cell viability at 0.1 ug/mL after 24 hrs by MTT assay relative to control; assay type: functional; details: MCF7, 24 h, read-out: Activity; summary of the method: as §1
MCF7 [5] = experiment: Anticancer activity against wild-type human MCF7 cells assessed as cell viability at 0.01 ug/mL after 24 hrs by MTT assay relative to control; assay type: functional; details: MCF7, 24 h, read-out: Activity; summary of the method: as §1
DNA [6] = experiment: Binding affinity to calf thymus DNA assessed as hypochromicity by UV-vis spectroscopic analysis relative to control; assay type: nucleic-acid assay; parameters: concentration or dose not given beside the values; details: Bos taurus
Summary of the method: (§2)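 Ct-DNA stock in tris–HCl pH 7.2–7.3, stored at 4 °C, used within 4 days; A260/A280 ≥1.8. DNA concentration from ε260 6600 M⁻¹ cm⁻¹. Compound dissolved in methanol (2.0×10^-4 M) and titrated with DNA (0.3–2.1 ×10^-4) in tris–HCl, UV–vis spectra recorded after each addition. Kb from modified Benesi–Hildebrand (Wolfe) equation.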

DNA [7] = experiment: Binding affinity to calf thymus DNA by Benessi-Hilderbrand equation; assay type: nucleic-acid assay; details: Bos taurus; summary of the method: as §2
MCF7 [8] = experiment: Anticancer activity against wild-type human MCF7 cells assessed as cell viability at 0.0001 ug/mL after 24 hrs by MTT assay relative to control; assay type: functional; details: MCF7, 24 h, read-out: Activity; summary of the method: as §1

Row | Activity (DNA [6]) [%] | Kb (DNA [7]) | Structure (SMILES) | hemolysis at 3 h, 100 ug/mL [1] [%] | viability at 1 µg/mL (MCF7 [2]) [%] | viability at 0.001 µg/mL (MCF7 [3]) [%] | viability at 0.1 µg/mL (MCF7 [4]) [%] | viability at 0.01 µg/mL (MCF7 [5]) [%] | viability at 0.0001 µg/mL (MCF7 [8]) [%]
1 | 6.2 | 1.4 ×10³ /M | O=Cc1cn(-c2ccccc2)nc1-c1ccccc1O | 18 | 79 | 97 | 73 | 92 | 96
2 | 5.2 | 2.5 ×10³ /M | O=Cc1cn(-c2ccccc2)nc1-c1cccc([N+](=O)[O-])c1 | 10 | 75 | 89 | 86 | 89 | 89
3 | 29 | 9.4 ×10⁴ /M | COc1cc(/C=C/C(=O)C(=Cc2cn(-c3ccccc3)nc2-c2cccc([N+](=O)[O-])c2)C(=O)/C=C/c2ccc(O)c(OC)c2)ccc1O | 14 | 70 | 96 | 85 | 88 | 99
4 | 5.6 | 7.6 ×10⁴ /M | O=Cc1cn(-c2ccccc2)nc1-c1ccc(Cl)cc1 | 9 | 59 | 98 | 90 | 98 | 100
5 | 7.7 | 1.9 ×10³ /M | O=Cc1cn(-c2ccccc2)nc1-c1ccc([N+](=O)[O-])cc1 | 7 | 80 | 97 | 96 | 86 | 106
6 | 9 | 9.1 ×10⁴ /M | COc1cc(/C=C/C(=N\NC(N)=O)C(=Cc2cn(-c3ccccc3)nc2-c2cccc([N+](=O)[O-])c2)C(/C=C/c2ccc(O)c(OC)c2)=N/NC(N)=O)ccc1O | 16 | 67 | 89 | 68 | 86 | 91

Further lines, the compound ahead of its results:

Row | Structure (SMILES) | Activity (DNA [6]) [%] | Kb (DNA [7]) | hemolysis at 3 h, 100 ug/mL [1] [%] | viability at 1 µg/mL (MCF7 [2]) [%] | viability at 0.001 µg/mL (MCF7 [3]) [%] | viability at 0.1 µg/mL (MCF7 [4]) [%] | viability at 0.01 µg/mL (MCF7 [5]) [%] | viability at 0.0001 µg/mL (MCF7 [8]) [%]
7 | COc1cc(/C=C/C(=O)C(=Cc2cn(-c3ccccc3)nc2-c2ccccc2O)C(=O)/C=C/c2ccc(O)c(OC)c2)ccc1O | 13 | 2.1 ×10⁴ /M | 20 | 88 | 97 | 91 | 93 | 100
8 | COc1cc(/C=C/C(=N\NC(N)=O)C(=Cc2cn(-c3ccccc3)nc2-c2ccccc2O)C(/C=C/c2ccc(O)c(OC)c2)=N/NC(N)=O)ccc1O | 10 | 3 ×10⁴ /M | 25 | 87 | 91 | 86 | 91 | 92
9 | COc1cc(/C=C/C(=N\NC(N)=O)C(=Cc2cn(-c3ccccc3)nc2-c2ccc([N+](=O)[O-])cc2)C(/C=C/c2ccc(O)c(OC)c2)=N/NC(N)=O)ccc1O | 8 | 2.6 ×10⁴ /M | 11 | 98 | 105 | 92 | 95 | 110
10 | COc1cc(/C=C/C(=O)C(=Cc2cn(-c3ccccc3)nc2-c2ccc([N+](=O)[O-])cc2)C(=O)/C=C/c2ccc(O)c(OC)c2)ccc1O | 12.3 | 1.4 ×10⁴ /M | 10 | 90 | 98 | 92 | 95 | 98
11 | COc1cc(/C=C/C(=N\NC(N)=O)C(=Cc2cn(-c3ccccc3)nc2-c2ccc(Cl)cc2)C(/C=C/c2ccc(O)c(OC)c2)=N/NC(N)=O)ccc1O | 11 | 8.1 ×10⁵ /M | 17 | 74 | 81 | 78 | 81 | 87
12 | COc1cc(/C=C/C(=O)C(=Cc2cn(-c3ccccc3)nc2-c2ccc(Cl)cc2)C(=O)/C=C/c2ccc(O)c(OC)c2)ccc1O | 8.1 | 7.8 ×10⁵ /M | 16 | 65 | 81 | 72 | 75 | 95
13 | COc1cccc2c1C(=O)c1c(O)c3c(c(O)c1C2=O)C[C@@](O)(C(=O)CO)C[C@@H]3O[C@H]1C[C@H](N)[C@H](O)[C@H](C)O1 [DOXORUBICIN] |  |  | 42 |  |  |  |  | 
